# From PubChem
# Rows were chosen to be rich in hits. Some 3.1% of all compounds tested hit in one or more screens of this group.
# FN deposit inh – fibronectin deposition inhibition | AH1F fibroblasts, Alexa488-fibronectin deposition fluorescence, overnight | inhibition, % at 12.6 µM | 350,000 compounds, 0.086% hits | AID 743247;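 active = mean inhibition across replicates of 30% or more, regardless of how many single replicates reach that level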;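 also: positive control wells lacked labelled fibronectin entirely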
#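 Material: AH1F fibroblasts assembling fluorescent fibronectin matrix; amount: 10000 AH1F cells/well; medium: DMEM, 2% serum; reagent: Alexa488-fibronectin, 24 nM final in well; dosing: single compound dose, delivered by pin transfer; incubation: 1 h adhesion, overnight exposure; detection: fluorescence after three HBSS washes, excitation 485 nm, emission 525 nm; measure: fibronectin deposition inhibition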
# HIV Env fusion – HIV envelope-mediated fusion inhibition. 360,000 compounds, 1.1% hits. inhibition, % at 12.3 µM. HeLa-JRFL Env/CEM21 cell fusion, luciferase;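 active = mean replicate inhibition score of at least 50 and every replicate individually at or above 50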;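 also: 0% = plate neutral controls and 100% = maraviroc near 300 nM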
# FGF22 binding – FGF22 (human) thermal shift binding; Q9HCT0; recombinant FGF22 thermal shift, SYPRO orange fluorescence; percent of sucrose octasulfate shift, DMSO zero; 340,000 compounds, 1.5% hits; activity (Tm shift, normalised), % at 9.99 µM;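 active = mean Tm shift, scaled 0 neutral to 100 positive control, at about 1.3% or above, every replicate too, limit read from the data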
# Target sequence (Q9HCT0 whole entry, looked up): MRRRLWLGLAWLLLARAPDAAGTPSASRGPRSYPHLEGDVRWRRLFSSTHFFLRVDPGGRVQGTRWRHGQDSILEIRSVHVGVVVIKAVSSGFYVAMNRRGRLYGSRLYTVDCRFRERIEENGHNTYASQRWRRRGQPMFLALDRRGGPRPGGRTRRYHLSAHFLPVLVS
# EWS-Fli block – inhibitors of EWS/Fli oncoprotein transcriptional activity | A673 NR0B1-luciferase reporter, viability-normalised | inhibition, % at 12.6 µM | 350,000 compounds, 0.67% hits;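 active = mean inhibition of at least 50% after viability correction, with every replicate also passing that limit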;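 also: firefly luciferase signal divided by Alamar Blue viability fluorescence both relative to DMSO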
# PAX8 reporter – inhibitors of PAX8 transcriptional activity in RMG-I cells. inhibition, % at 12.6 µM. 360,000 compounds, 1.2% hits. RMG-I TPO-luciferase reporter, SteadyGlo, 24 h. AID 652154;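 active = mean replicate inhibition at least 60% with every replicate also reaching 60%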;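 also: luciferase light reporting Pax8 driven TPO promoter activity; plate controls were median of neutral control wells for no effect and mitoxantrone controls for full effect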
# PGC1a acetyl inh – lowers PGC1a acetylation signal in U2OS cells; AID 651687; inhibition, % at 15.6 µM; AlphaScreen anti-acetyl-lysine; with virally co-expressed GCN5 acetyltransferase; 350,000 compounds, 0.17% hits;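 active = every replicate shows inhibition of at least 40%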;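 also: 0% = neutral control wells and 100% = positive control wells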
# * marks the source's active call; other numbers are inactive results; x = not tested or not shown; [ ] = dose if it differs, or a comment.
SMILES,FN deposit inh,HIV Env fusion,FGF22 binding,EWS-Fli block,PAX8 reporter,PGC1a acetyl inh
C[C@H](CO)N1C[C@H](C)[C@H](CN(C)C(=O)NC2CCCCC2)Oc2ccc(NC(=O)C3CC3)cc2CC1=O,x,-6.4[16.7 µM],0.0,0.0,x,2.4
CCCCC(=O)Nc1ccc(C(=O)NCCc2ccc(S(N)(=O)=O)cc2)cc1,2.0,11.5,42.9*,14.0,6.1,4.7
C[C@H]1CN([C@@H](C)CO)C(=O)c2cc(NS(=O)(=O)c3cccs3)ccc2O[C@H]1CN(C)C(=O)Nc1ccc2c(c1)OCO2,-5.7,x,-0.1,-2.6,x,9.8
C=CC(=O)N1C/C(=C/c2ccc(F)cc2)C(=O)/C(=C\c2ccc(F)cc2)C1,26.1,111.1*,0.2,86.9*,99.7*,82.7*
CO[C@H]1CN(C)C(=O)c2cc(NS(=O)(=O)c3cn(C)cn3)ccc2OC[C@@H](C)N(Cc2cccc(F)c2)C[C@H]1C,-11.3,x,0.1,2.4,-4.9,-1.1
CCNc1nc(NCc2ccccc2)nc(SCC(N)=O)n1,-12.4,-3.2,0.0,8.0,-0.9,2.6
Cc1ccc(NC(=O)c2sc3ncn(CC(=O)N4CCN(c5ccccn5)CC4)c(=O)c3c2C)cc1Cl,-6.4,4.4,0.0,-4.0,18.5,0.6
O=C(NCC1CC1)[C@H]1[C@H](CO)[C@H]2Cn3c(ccc(-c4ccc(F)cc4)c3=O)[C@@H]1N2,x,x,-0.2,-15.6,-1.8,1.5
CS(=O)(=O)Nc1ccc2c(c1)[C@@H]1C[C@@H](CC(=O)NC3CCCC3)O[C@@H](CO)[C@@H]1O2,x,4.7[16.7 µM],0.0,6.0,8.9,1.7
O=C(C[C@H]1C[C@H]2c3cc(NC(=O)C4CCC4)ccc3O[C@H]2[C@@H](CO)O1)NCC(F)(F)F,-0.2,56.5*[16.7 µM],x,1.0,-3.0,0.2
CCOc1ccccc1-c1noc(CCC(=O)Nc2cccnc2)n1,2.6,-10.5,-0.1,-5.5,-11.5,x
COCC#Cc1cnc2c(c1)C(=O)N([C@@H](C)CO)C[C@H](C)[C@@H](CN(C)C(=O)CCN1CCCCC1)O2,x,-9.2[16.7 µM],0.4,-7.9,x,-0.1
O=C(C[C@H]1CC[C@@H]2[C@H](COC[C@H](O)CN2CC2CCCCC2)O1)NCC1CC1,-5.3,x,-0.1,-97.3,3.8,-11.1
COCCCN=C1NN=C(c2cc(C)n(Cc3ccco3)c2C)CS1,16.3,-92.0,-0.3,54.1*,-35.2,x
COC(=O)/C(=C\c1ccc(O)cc1)c1nc2ccccc2[nH]1,7.7,-7.7,43.5*,-26.2,-37.0,x
CO[C@@H]1CN(C)C(=O)c2cc(NS(=O)(=O)c3ccccc3Cl)ccc2OC[C@@H](C)NC[C@@H]1C,2.2,24.7[16.7 µM],0.0,-5.7,x,6.5
COc1ccc(OCCN(C)Cc2c(O)ccc3ccccc23)cc1,16.2,17.5,-0.8,8.2,62.0*,-13.4
CCN(C[C@H]1N[C@@](C)(C(=O)OC)[C@H]2C(=O)N(Cc3ccccc3)C(=O)[C@@H]12)C(=O)COC,-5.0,-12.3,-0.2,-6.8,-10.6,x
COc1ccc(NC(=O)N(C)C[C@H]2OCc3cn(nn3)CCCC(=O)N([C@H](C)CO)C[C@H]2C)cc1,-0.4,-14.2[16.7 µM],0.0,-10.9,x,8.6
O=C(c1ccccc1)C(CN1CCCCC1)c1ccccc1 (stereo unspecified),-4.0,-141.0,0.1,69.2*,68.7*,-21.4
O=C(CSc1nnc(-c2ccccc2)c(-c2ccccc2)n1)NCc1ccco1,0.7,-1.9,x,x,x,-13.3
Cc1ccc([N+](=O)[O-])cc1CN1CCN(c2ncc(Cc3ccccc3)cn2)CC1,3.4,33.9,43.2*,2.9,13.3,x
Cc1ccc(S(=O)(=O)Nc2ccc3c(c2)C(=O)N([C@H](C)CO)C[C@@H](C)[C@@H](CN(C)C(=O)Nc2ccc4c(c2)OCO4)OCCCC[C@H](C)O3)cc1,2.4,x,0.1,0.0,x,5.0
Cc1ccc(S(=O)(=O)Nc2ccc3c(c2)C(=O)N([C@@H](C)CO)C[C@H](C)[C@H](CN(C)S(=O)(=O)c2ccccc2)OCCCC[C@@H](C)O3)cc1,1.1,-18.5[16.7 µM],x,5.2,38.7,2.9
CCOC(=O)c1cccc(NC(=O)c2ccc(N(C)C)cc2)c1,6.3,-18.0,-0.1,75.8*,-59.1,x
CCN1C(=O)[C@H]2[C@@H](c3ccc(C)cc3)N3C(=O)N(c4cccc(Br)c4)C(=O)[C@@]3(CC(C)C)[C@H]2C1=O,5.2,104.3*,0.1,-11.5,-0.9,-14.4
